For assay [1], the system named is P. aeruginosa PAK growth with EDDHA, OD600, 28 h. In words: P. aeruginosa PAK growth delay under chelation, dose response, whole organism, PAK strain, OD600, EDDHA, dry powder, set 4 (AID 624075). The procedure, abridged:
(§1)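 System: wild-type Pseudomonas aeruginosa PAK bacterial culture; Medium: succinate M9 medium, pH 7.0; Also added: EDDHA, 2 µM; Compound dosing: concentration series from 100 µM down to 15 nM final; Incubation: bacterial growth with compounds for 28 h at 30 °C; Detection: OD600 absorbance.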

Experiment in assay [2]: as above
To be noted: P. aeruginosa PAK growth with EDDHA, OD600, 28 h; at 100 µM (top of the series). The procedure, abridged: as §1

Consider eight compounds from PubChem BioAssay AID624075 (Broad Institute, 2012).

Activity calls are given as the source filed them.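 Rule for the calls: active = fitted curve reaches -35% activity change at a concentration no higher than twice the top valid tested dose; inactive = the rest, including activity in the opposite direction.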

Consider `N#CC(c1ccc(Cl)cc1)c1cccc(C(F)(F)F)n1` (stereo not drawn), for which the AC35 in assay [1] was 71.1 µM. As for `CCCCC(c1ccc(Cl)cc1)c1nn[nH]n1` (stereo not drawn), the activity change, negative = growth inhibition in assay [2] was -6.42% (inactive). As to `N#CC(c1ccc(Cl)cc1)c1ccc(Cl)cn1` (stereo not drawn), in assay [2], the activity change, negative = growth inhibition is -13.9% (inactive).

In the case of `COCCC(C#N)c1ccc(F)cc1` (stereo not drawn), the activity change, negative = growth inhibition in assay [2] was -1.57% (inactive).

Take `COCCNC(C#N)c1ccc(Cl)cc1` (stereo not drawn): in assay [2], the activity change, negative = growth inhibition was -2.09% (inactive). `N#CC(c1ccc(F)cc1)c1cccc(C(F)(F)F)n1` (stereo not drawn): in assay [1], the AC35 was 88.7 µM. Turning to `N#CC(c1ccc(Cl)cc1)c1ncccc1Cl` (stereo not drawn), the activity change, negative = growth inhibition in assay [2] was -18.1% (inactive). Regarding `CCCCC(C#N)c1ccc(F)cn1` (stereo not drawn), the activity change, negative = growth inhibition in assay [2] was -7.64% (inactive).
